Laboratory results as given in ChEMBL document CHEMBL4680191, “Discovery of novel akt1 inhibitor induces autophagy associated death in hepatocellular carcinoma cells” (Eur J Med Chem, 2020).
pIC50: −log10 of the molar value. Active and inactive are the calls of the source. The rule behind the calls is not given here.

Key:
[1] = Effect on total AKT protein level in human Huh-7 cells at 0.1 to 0.2 uM by Western blot analysis; format: ADME, cell-based; details: huh-7, 0.2 µM, dose 0.1-0.2 µM
Summary of the method: (§1)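 Huh-7 cells were treated with or without compound. Total protein extracts were separated by SDS-PAGE and transferred to PVDF. Membranes were probed with primary antibodies, then HRP-conjugated secondary antibody (1:10,000), and detected by enhanced chemiluminescence.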

Hep 3B2 [2] = experiment: Cytotoxicity against human Hep3B cells assessed as reduction in cell viability by MTT assay; format: functional, cell-based
Summary of the method: (§2)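 Hepatoma cells were grown in DMEM with 10% FBS and streptomycin, then treated with compounds. Viability was read by MTT.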

[3] = system: RAC-beta serine/threonine-protein kinase (Homo sapiens), P31751 [S474D]; experiment: Inhibition of full length human Akt2 S474D mutant assessed as remaining activity at 1 uM using GRPRTSSFAEGKK as substrate incubated for 40 mins by scintillation counting method relative to control
Summary of the method: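 Eurofins KinaseProfiler kinase assay on human Akt1, Akt2 and Akt3. Compounds were tested at 1 µM. Residual kinase activity is reported as % of control.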

Huh-7 [4] = experiment: Antitumour activity against human Huh-7 cells xenografted in nude mouse assessed as decrease in Ki-67 at […], ip up to 15 days by immunohistochemical analysis; format: functional, organism-based; details: time day <=15
Summary of the method: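 Subcutaneous Huh-7 xenografts in nude mice were dosed intraperitoneally at 25 or 50 mg/kg and followed over days 1–15. For IHC, tumour sections had microwave antigen retrieval in EDTA (pH 8.0) or citrate (pH 6.0) buffer. They were incubated with primary antibody at 37 °C for 30–40 min, then secondary antibody with HRP polymer for 30 min, and developed with DAB. Normal IgG served as negative control.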

[5] = biological target: cAMP-dependent protein kinase catalytic subunit alpha (Homo sapiens) (UniProt P17612); experiment: Inhibition of full length human PKAcalpha assessed as remaining activity at 1 uM using LRRASLG as substrate incubated for 40 mins by scintillation counting method relative to control
Summary of the method: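 Run as an outsourced KinaseProfiler service, with human PKA and Akt1, Akt2 and Akt3 in the same panel. Each compound was tested at a single 1 µM concentration, and the result is reported as kinase activity remaining, as a percentage of control.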

HepG2 = experiment: Cytotoxicity against human HepG2 cells assessed as reduction in cell viability by MTT assay; format: functional, cell-based; summary of the method: as §2
Huh-7 [6] = experiment: Induction of autophagy in human Huh-7 cells harboring mCherry-GFP-LC assessed as increase in autophagosome puncta formation at 0.2 uM by fluorescence assay; format: functional, cell-based
Huh-7 [7] = experiment: Antitumour activity against human Huh-7 cells xenografted in nude mouse assessed as reduction in tumour volume at […], ip up to 15 days; format: functional, organism-based; details: time day <=15
Summary of the method: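 Nude mice bearing subcutaneous Huh-7 xenografts received 25 or 50 mg/Kg compound intraperitoneally. Tumor volume was followed from day 1 to day 15, with excised tumors weighed at the end. Body weight was also monitored.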

Huh-7 [8] = experiment: Antitumour activity against human Huh-7 cells xenografted in nude mouse assessed as decrease in p62/SQSTMI at 20 to 50 mg/kg, ip up to 15 days by immunohistochemical analysis; format: functional, organism-based; details: dose 20-50 mg/kg, time day <=15
Summary of the method: (§3)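 Tumors came from Huh-7 xenografted nude mice dosed intraperitoneally at 25 or 50 mg/Kg for 15 days. For IHC, sections underwent microwave antigen retrieval (EDTA pH 8.0 or citrate pH 6.0), then primary antibody at 37 °C for 30-40 min. HRP polymer/secondary was applied for 30 min, with DAB development and control IgG.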

[9] = Effect on total AKT level in human Huh-7 cells xenografted in nude mouse at 20 to 50 mg/kg, ip up to 15 days by immunohistochemical analysis; format: ADME, organism-based; details: in vivo, 360 h, dose 20-50 mg/kg, time <=15 day; summary of the method: as §3
Hep 3B2 [10] = experiment: Induction of autophagy in human Hep3B cells harboring GFP-LC3 assessed as increase in number of the autophagosome puncta at 0.2 uM after 6 hrs; format: functional, cell-based
Summary of the method: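 GFP-LC3-transfected cells were exposed to saline or compound for 6 h, then fixed with paraformaldehyde. Autophagosome puncta were scored by fluorescence of accumulated GFP-LC3.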

Huh-7 [11] = experiment: Induction of autophagy in human Huh-7 cells assessed as increase in LC3-2 protein expression at 0.1 to 0.2 uM by Western blot analysis; format: functional, cell-based; details: dose 0.1-0.2 µM; summary of the method: as §1
Huh-7 [12] = experiment: Induction of apoptosis in human Huh-7 cells assessed as necrotic cells at 0.2 uM by Annexin V/propidium iodide staining based flow cytometric analysis (reference value: 0.59%); format: functional
Huh-7 [13] = experiment: Induction of apoptosis in human Huh-7 cells assessed as upregulation of cytochromeC protein expression at 0.1 to 0.2 uM by Western blot analysis; format: functional, cell-based; details: dose 0.1-0.2 µM; summary of the method: as §1
Huh-7 [14] = experiment: Antitumour activity against human Huh-7 cells xenografted in nude mouse assessed as reduction in tumour weight at […], ip up to 15 days; format: functional, organism-based; details: time day <=15
Huh-7 [15] = experiment: Induction of autophagy in human Huh-7 cells assessed as reduction in cell viability up to 72 hrs in presence of Baf-A1 by MTT assay; format: functional, cell-based; details: time hrs <=72
Huh-7 [16] = experiment: Induction of autophagy in human Huh-7 cells assessed as reduction in cathepsin B activity at 0.2 uM in presence of 3-MA; format: functional, cell-based
Huh-7 [17] = experiment: Induction of autophagy in human Huh-7 cells assessed as reduction in cell viability up to 72 hrs in presence of 3-MA by MTT assay; format: functional, cell-based; details: time hrs <=72
Huh-7 [18] = experiment: Induction of autophagy flux arrest in human Huh-7 cells assessed as reduction in LC3 at 0.2 uM by immunofluorescence staining based assay; format: functional, cell-based
Summary of the method: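 Huh-7 cells with or without 0.2 µM compound were immunofluorescently co-stained for LC3 (autophagosome) and LAMP1 (lysosome). Co-localization was assessed by fluorescence imaging.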

Huh-7 [19] = experiment: Antitumour activity against human Huh-7 cells xenografted in nude mouse assessed as increase in LC3-2 at 20 to 50 mg/kg, ip up to 15 days by immunohistochemical analysis; format: functional, organism-based; details: dose 20-50 mg/kg, time day <=15; summary of the method: as §3
[20] = biological target: Glycogen synthase kinase-3 beta (Homo sapiens) (UniProt P49841); experiment: Inhibition of GSK3beta phosphorylation at […] residue in human Huh-7 cells at 0.1 to 0.2 uM by Western blot analysis; format: cell-based; details: dose 0.1-0.2 µM; summary of the method: as §1
Huh-7 [21] = experiment: Antitumour activity against human Huh-7 cells xenografted in nude mouse assessed as decrease in phosphorylation of AKT at 20 to 50 mg/kg, ip up to 15 days by immunohistochemical analysis; format: functional, organism-based; details: dose 20-50 mg/kg, time day <=15; summary of the method: as §3
Huh-7 [22] = experiment: Induction of autophagosome in human Huh-7 harboring GFP-LC3 cells at 0.2 uM in presence of 3-MA by fluorescence microscopic analysis; format: functional, cell-based
Huh-7 [23] = experiment: Induction of autophagy in human Huh-7 cells assessed as increase in p62/SQSTM1 protein expression at 0.1 to 0.2 uM by Western blot analysis; format: functional, cell-based; details: dose 0.1-0.2 µM; summary of the method: as §1
Huh-7 [24] = experiment: Induction of apoptosis in human Huh-7 cells assessed as late apoptotic cells at 0.2 uM by Annexin V/propidium iodide staining based flow cytometric analysis (reference value: 3.15%); format: functional
[25] = Inhibition of full length human Akt1 […] mutant using GRPRTSSFAEGKK as substrate incubated for 40 mins by scintillation counting method
Summary of the method: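 Eurofins KinaseProfiler enzymatic assay on human Akt isoforms. IC50 values are the mean of at least three independent replicates ± standard deviation.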

RAC-beta serine/threonine-protein kinase (Homo sapiens), P31751 [S474D], sequence (P31751 whole entry S474D): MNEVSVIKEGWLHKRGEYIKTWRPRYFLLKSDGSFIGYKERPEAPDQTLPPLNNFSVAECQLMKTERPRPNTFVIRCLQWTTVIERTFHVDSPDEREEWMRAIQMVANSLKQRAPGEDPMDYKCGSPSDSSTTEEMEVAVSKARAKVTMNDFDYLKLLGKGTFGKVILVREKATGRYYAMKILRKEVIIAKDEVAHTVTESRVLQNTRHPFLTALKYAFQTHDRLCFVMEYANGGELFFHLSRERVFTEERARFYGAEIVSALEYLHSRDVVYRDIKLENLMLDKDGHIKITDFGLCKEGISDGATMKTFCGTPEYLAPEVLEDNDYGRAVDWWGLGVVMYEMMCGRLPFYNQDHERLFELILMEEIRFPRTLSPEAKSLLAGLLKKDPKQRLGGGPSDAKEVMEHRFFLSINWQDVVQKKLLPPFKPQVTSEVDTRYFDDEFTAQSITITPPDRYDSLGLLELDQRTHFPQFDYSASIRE
Glycogen synthase kinase-3 beta (Homo sapiens), sequence (P49841 whole entry, looked up): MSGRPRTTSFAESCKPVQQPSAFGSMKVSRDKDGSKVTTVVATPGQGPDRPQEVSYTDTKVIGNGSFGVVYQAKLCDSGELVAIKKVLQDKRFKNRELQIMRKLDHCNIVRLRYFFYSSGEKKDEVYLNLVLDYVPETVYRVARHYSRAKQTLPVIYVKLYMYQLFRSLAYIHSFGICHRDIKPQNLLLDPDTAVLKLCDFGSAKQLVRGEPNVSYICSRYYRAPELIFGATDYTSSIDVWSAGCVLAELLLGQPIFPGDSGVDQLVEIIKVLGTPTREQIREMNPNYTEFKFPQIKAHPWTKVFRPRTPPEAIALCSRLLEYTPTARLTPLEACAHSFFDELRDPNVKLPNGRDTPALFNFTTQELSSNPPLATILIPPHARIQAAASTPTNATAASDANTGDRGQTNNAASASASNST

Activity [3]: 63%
Activity [5]: 35%
inhibition [20]: Active
pIC50 [25]: 7.47
SMILES: O=C(C(CNC1CCCC1)c1ccc(Cl)cc1)N1CCN(c2ncnc3sc4c(c23)CCC4)CC1 (stereo unspecified)
Activity [1]: Non-Toxic
pIC50 (Hep 3B2 [2]): 6.88
Activity (Huh-7 [4]): Active
pIC50 (HepG2): 6.74
Activity (Huh-7 [6]): Active
Activity (Huh-7 [7]): Active
Activity (Huh-7 [8]): Active
Activity [9]: Non-Toxic
Activity (Hep 3B2 [10]): Active
Activity (Huh-7 [11]): Active
Activity (Huh-7 [12]): 2.99%
Activity (Huh-7 [13]): Active
Activity (Huh-7 [14]): Active
Activity (Huh-7 [15]): Active
Activity (Huh-7 [16]): inactive
Activity (Huh-7 [17]): inactive
Activity (Huh-7 [18]): Active
Activity (Huh-7 [19]): Active
Activity (Huh-7 [21]): Active
Activity (Huh-7 [22]): inactive
Activity (Huh-7 [23]): Active
Activity (Huh-7 [24]): 9.13%
